According to ChEMBL document CHEMBL1154778, “Synthesis and biological evaluation of C-5 methyl substituted 4-arylthio and 4-aryloxy-3-Iodopyridin-2(1H)-one type anti-HIV agents” (J Med Chem, 2009):

System: Human immunodeficiency virus 1
Test: Antiviral activity against HIV1 HXB2 harboring K103N mutant reverse transcriptase infected in human MT4 cells after 5 days by MTT assay
Format: functional, organism-based
Conditions: Human immunodeficiency virus 1, HXB2, MT4, 120 h
How it was run: (§1)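 Mutant viruses were made by recombining the mutant PR-RT sequence into a PR-RT-deleted HIV-1 HXB2 proviral clone. MT4 cells were grown in RPMI 1640 with 10% FCS and antibiotics. Virus at 200 CCID50/well and 30000 cells/well were incubated with varied compound concentrations for 5 days at 37 °C, 5% CO2. MTT viability gave IC50, the concentration giving 50% infection versus the drug-free control.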
Work on `Cc1cc(C)cc(Oc2c(CSC(C)C)c(C)[nH]c(=O)c2I)c1` yielded an IC50 of 12.5 nM.
Molecule `Cc1cc(C)cc(Sc2c(Cn3cnc(C)c3C#N)c(C)[nH]c(=O)c2I)c1` has an IC50 of 1.25 nM.
With `Cc1cc(C)cc(Oc2c(COCCO)c(C)[nH]c(=O)c2I)c1` the IC50 was 39.8 nM.
For `Cc1cc(C)cc(Oc2c(CSCC3CCCO3)c(C)[nH]c(=O)c2I)c1` (stereo not given), the IC50 was 25.6 nM.
Molecule `Cc1cc(C)cc(Oc2c(CNC(=O)c3cc4ccccc4o3)c(C)[nH]c(=O)c2I)c1` has an IC50 of 199 nM.
In the case of `Cc1cc(C)cc(Sc2c(Cn3cnc(C)c3/C=N/O)c(C)[nH]c(=O)c2I)c1`, the IC50 is reported as 158 nM.
In the case of `Cc1cc(C)cc(Oc2c(CSCc3cccc(C#N)c3)c(C)[nH]c(=O)c2I)c1`, the IC50 is reported as 1.58 nM.
Work on `Cc1cc(C)cc(Sc2c(CN3CCOCC3)c(C)[nH]c(=O)c2I)c1` yielded an IC50 of 1.25 nM.
Work on `Cc1cc(C)cc(Sc2c(CN3CCC(O)CC3)c(C)[nH]c(=O)c2I)c1` yielded an IC50 of 12.5 nM.
Molecule `Cc1cc(C)cc(Sc2c(CN3CCCCC3)c(C)[nH]c(=O)c2I)c1` has an IC50 of 31.6 nM.

System: Human immunodeficiency virus 1
Test: Antiviral activity against HIV1 HXB2 harboring Y188L mutant reverse transcriptase infected in human MT4 cells after 5 days by MTT assay
Format: functional, organism-based
Conditions: Human immunodeficiency virus 1, HXB2, MT4, 120 h
How it was run: as §1
For `Cc1cc(C)cc(Oc2c(CSC(C)C)c(C)[nH]c(=O)c2I)c1`, the IC50 was 316 nM.
Work on `Cc1cc(C)cc(Sc2c(Cn3cnc(C)c3C#N)c(C)[nH]c(=O)c2I)c1` yielded an IC50 of 100 nM.
Work on `Cc1cc(C)cc(Oc2c(COCCO)c(C)[nH]c(=O)c2I)c1` yielded an IC50 of 501 nM.
For `Cc1cc(C)cc(Oc2c(CSCC3CCCO3)c(C)[nH]c(=O)c2I)c1` (stereo not given), the IC50 was 158 nM.
`Cc1cc(C)cc(Oc2c(CNC(=O)c3cc4ccccc4o3)c(C)[nH]c(=O)c2I)c1` showed an IC50 of 158 nM.
Molecule `Cc1cc(C)cc(Sc2c(Cn3cnc(C)c3/C=N/O)c(C)[nH]c(=O)c2I)c1` has an IC50 of 3160 nM.
`Cc1cc(C)cc(Oc2c(CSCc3cccc(C#N)c3)c(C)[nH]c(=O)c2I)c1` showed an IC50 of 794 nM.
In the case of `Cc1cc(C)cc(Sc2c(CN3CCOCC3)c(C)[nH]c(=O)c2I)c1`, the IC50 is reported as 158 nM.
Work on `Cc1cc(C)cc(Sc2c(CN3CCC(O)CC3)c(C)[nH]c(=O)c2I)c1` yielded an IC50 of 3980 nM.
Work on `Cc1cc(C)cc(Sc2c(CN3CCCCC3)c(C)[nH]c(=O)c2I)c1` yielded an IC50 of 7940 nM.

System: Human immunodeficiency virus 1
Test: Antiviral activity against HIV1 HXB2 harboring Y181C mutant reverse transcriptase infected in human MT4 cells after 5 days by MTT assay
Format: functional, organism-based
Conditions: Human immunodeficiency virus 1, HXB2, MT4, 120 h
How it was run: as §1
With `Cc1cc(C)cc(Oc2c(CSC(C)C)c(C)[nH]c(=O)c2I)c1` the IC50 was 39.8 nM.
Molecule `Cc1cc(C)cc(Sc2c(Cn3cnc(C)c3C#N)c(C)[nH]c(=O)c2I)c1` has an IC50 of 31.6 nM.
Work on `Cc1cc(C)cc(Oc2c(COCCO)c(C)[nH]c(=O)c2I)c1` yielded an IC50 of 31.6 nM.
With `Cc1cc(C)cc(Oc2c(CSCC3CCCO3)c(C)[nH]c(=O)c2I)c1` (stereo not given) the IC50 was 63 nM.
With `Cc1cc(C)cc(Oc2c(CNC(=O)c3cc4ccccc4o3)c(C)[nH]c(=O)c2I)c1` the IC50 was 31.6 nM.
`Cc1cc(C)cc(Sc2c(Cn3cnc(C)c3/C=N/O)c(C)[nH]c(=O)c2I)c1` showed an IC50 of 1260 nM.
`Cc1cc(C)cc(Oc2c(CSCc3cccc(C#N)c3)c(C)[nH]c(=O)c2I)c1` gave an IC50 of 6.3 nM.
`Cc1cc(C)cc(Sc2c(CN3CCOCC3)c(C)[nH]c(=O)c2I)c1` gave an IC50 of 31.6 nM.
In the case of `Cc1cc(C)cc(Sc2c(CN3CCC(O)CC3)c(C)[nH]c(=O)c2I)c1`, the IC50 is reported as 316 nM.
Work on `Cc1cc(C)cc(Sc2c(CN3CCCCC3)c(C)[nH]c(=O)c2I)c1` yielded an IC50 of 794 nM.

System: Human immunodeficiency virus 1
Test: Antiviral activity against HIV-1 LAI harboring wild type reverse transcriptase infected in human MT4 cells after 5 days by MTT assay
Format: functional, organism-based
Conditions: Human immunodeficiency virus 1, LAI, MT4, 120 h
How it was run: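 MT4 cells were kept in RPMI 1640 with 10% fetal calf serum and antibiotics at 37 °C, 5% CO2. A range of compound concentrations was incubated with HIV-1 LAI at 200 CCID50/well and 30000 MT4 cells/well for 5 days at 37 °C. Cell viability was read by MTT, and IC50 was the concentration giving 50% infection versus the drug-free control.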
With `Cc1cc(C)cc(Oc2c(CSC(C)C)c(C)[nH]c(=O)c2I)c1` the IC50 was 5 nM.
In the case of `Cc1cc(C)cc(Sc2c(Cn3cnc(C)c3C#N)c(C)[nH]c(=O)c2I)c1`, the IC50 is reported as 1.25 nM.
`Cc1cc(C)cc(Oc2c(COCCO)c(C)[nH]c(=O)c2I)c1` showed an IC50 of 1.99 nM.
With `Cc1cc(C)cc(Oc2c(CSCC3CCCO3)c(C)[nH]c(=O)c2I)c1` (stereo not given) the IC50 was 7.94 nM.
`Cc1cc(C)cc(Oc2c(CNC(=O)c3cc4ccccc4o3)c(C)[nH]c(=O)c2I)c1` gave an IC50 of 6.3 nM.
Molecule `Cc1cc(C)cc(Sc2c(Cn3cnc(C)c3/C=N/O)c(C)[nH]c(=O)c2I)c1` has an IC50 of 6.3 nM.
`Cc1cc(C)cc(Oc2c(CSCc3cccc(C#N)c3)c(C)[nH]c(=O)c2I)c1` gave an IC50 of 3.16 nM.
In the case of `Cc1cc(C)cc(Sc2c(CN3CCOCC3)c(C)[nH]c(=O)c2I)c1`, the IC50 is reported as 1.25 nM.
Work on `Cc1cc(C)cc(Sc2c(CN3CCC(O)CC3)c(C)[nH]c(=O)c2I)c1` yielded an IC50 of 5.01 nM.
`Cc1cc(C)cc(Sc2c(CN3CCCCC3)c(C)[nH]c(=O)c2I)c1` gave an IC50 of 6.3 nM.

System: not listed separately
Test: Selectivity index, ratio of CC50 for human MT4 cells to IC50 for HIV-1 LAI harboring wild type reverse transcriptase infected in human MT4 cells
Format: functional
Conditions: not given
How it was run: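 Cytotoxicity was measured in mock-infected MT4 cultures (30000 cells/well) given the same compound concentration range, run in parallel with the infected cultures for 5 days at 37 °C, 5% CO2, with MTT viability. CC50 was the concentration reducing viability by 50% versus the drug-free control. SI was CC50 divided by IC50 against HIV-1 LAI.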
With `Cc1cc(C)cc(Oc2c(CSC(C)C)c(C)[nH]c(=O)c2I)c1` the “Ratio CC50/IC50” value was >19953.
With `Cc1cc(C)cc(Sc2c(Cn3cnc(C)c3C#N)c(C)[nH]c(=O)c2I)c1` the “Ratio CC50/IC50” value was >79433.
With `Cc1cc(C)cc(Oc2c(COCCO)c(C)[nH]c(=O)c2I)c1` the “Ratio CC50/IC50” value was >50119.
With `Cc1cc(C)cc(Oc2c(CSCC3CCCO3)c(C)[nH]c(=O)c2I)c1` (stereo not given) the “Ratio CC50/IC50” value was >12589.
With `Cc1cc(C)cc(Oc2c(CNC(=O)c3cc4ccccc4o3)c(C)[nH]c(=O)c2I)c1` the “Ratio CC50/IC50” value was >15849.
For `Cc1cc(C)cc(Sc2c(Cn3cnc(C)c3/C=N/O)c(C)[nH]c(=O)c2I)c1`, the “Ratio CC50/IC50” value was >15849.
In the case of `Cc1cc(C)cc(Oc2c(CSCc3cccc(C#N)c3)c(C)[nH]c(=O)c2I)c1`, the “Ratio CC50/IC50” value is reported as 19953.
With `Cc1cc(C)cc(Sc2c(CN3CCOCC3)c(C)[nH]c(=O)c2I)c1` the “Ratio CC50/IC50” value was 7943.
In the case of `Cc1cc(C)cc(Sc2c(CN3CCC(O)CC3)c(C)[nH]c(=O)c2I)c1`, the “Ratio CC50/IC50” value is reported as >19953.
With `Cc1cc(C)cc(Sc2c(CN3CCCCC3)c(C)[nH]c(=O)c2I)c1` the “Ratio CC50/IC50” value was >15849.
